# Assay outcomes as filed in PubChem BioAssay.
# LEDGF integ inh: blocks HIV-1 LEDGF/p75-dependent DNA integration. AID 743269. TR-FRET IN-LEDGF/p75 DNA integration, Eu/Cy5. 370,000 tested, 0.64% active. inhibition, % at 3.7 µM;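 active = inhibition above the screen-wide mean plus 3 SD, cut at about 13% in these data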;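 note: signal is the Cy5 over europium emission ratio at 671 and 618 nm; 0% = plate median of compound wells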
# MBD2 DNA inh: MBD2-methylated oligo binding inhibition | Q9UBB5 | TR-FRET, MBD2 binding to methylated oligonucleotide | inhibition, % at 4.4 µM | 370,000 tested, 0.31% active | AID 686964; in the data active = inhibition above about 13%
# ABHD5-PLIN5 inh: inhibitors of human ABHD5-perilipin-5 interaction; Q00G26+Q8WTS1; Split G. princeps luciferase complementation, luminescence, 4 h; inhibition, % at 4 µM; 360,000 tested, 0.78% active; AID 602281;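 active = inhibition above the mean inhibition across every tested compound plus 3 SD, cut at about 22% in these data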;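 note: 0% = DMSO only wells and the 100% control is not disclosed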
# RBBP9 inh: human RBBP9 hydrolase inhibition; recombinant RBBP9, FP-Rh probe fluorescence polarization; 220,000 tested, 0.2% active; AID 1515; inhibition, % at 7.94 µM; O75884;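 active = inhibition above the campaign mean of all tested compounds plus 3 SD, cut at about 14% in these data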;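 note: plate controls were DMSO wells with RBBP9 for no effect and wells lacking RBBP9 protein for full effect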
#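 Test system – recombinant human RBBP9 · Input – RBBP9 2.5 µM in dispensing solution, pre-mixing · Medium – Tris buffer pH 8.0, NaCl, Pluronic · Schedule – preincubation 30 min plus labeling 45 min at 25 °C · Measured by – fluorescence polarization · Measure – % inhibition · Controls – DMSO and no-protein wells · Replicates – one well per compound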
# PRMT1 FP inh: blocks human protein arginine methyltransferase 1; 370,000 tested, 1.3% active; recombinant PRMT1, activity-based probe fluorescence polarization; inhibition, % at 2.79 µM; Q99873; AID 652257;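 active = inhibition above about 21% made by adding two undisclosed values, limit read from the data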
# UHRF1 MBD2 ctr: human UHRF1 methylated DNA binding inhibitors. Q96T88. UHRF1 binding to methylated oligo, TR-FRET. inhibition, % at 4.4 µM. 370,000 tested, 0.75% active. AID 687016;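 note: UHRF1 SRA domain binding a hemimethylated CpG hairpin DNA probe; 0% = median of test compound wells and 100% = reference inhibitor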
# Target sequence (Q96T88 whole entry, looked up, the tested form may be a part): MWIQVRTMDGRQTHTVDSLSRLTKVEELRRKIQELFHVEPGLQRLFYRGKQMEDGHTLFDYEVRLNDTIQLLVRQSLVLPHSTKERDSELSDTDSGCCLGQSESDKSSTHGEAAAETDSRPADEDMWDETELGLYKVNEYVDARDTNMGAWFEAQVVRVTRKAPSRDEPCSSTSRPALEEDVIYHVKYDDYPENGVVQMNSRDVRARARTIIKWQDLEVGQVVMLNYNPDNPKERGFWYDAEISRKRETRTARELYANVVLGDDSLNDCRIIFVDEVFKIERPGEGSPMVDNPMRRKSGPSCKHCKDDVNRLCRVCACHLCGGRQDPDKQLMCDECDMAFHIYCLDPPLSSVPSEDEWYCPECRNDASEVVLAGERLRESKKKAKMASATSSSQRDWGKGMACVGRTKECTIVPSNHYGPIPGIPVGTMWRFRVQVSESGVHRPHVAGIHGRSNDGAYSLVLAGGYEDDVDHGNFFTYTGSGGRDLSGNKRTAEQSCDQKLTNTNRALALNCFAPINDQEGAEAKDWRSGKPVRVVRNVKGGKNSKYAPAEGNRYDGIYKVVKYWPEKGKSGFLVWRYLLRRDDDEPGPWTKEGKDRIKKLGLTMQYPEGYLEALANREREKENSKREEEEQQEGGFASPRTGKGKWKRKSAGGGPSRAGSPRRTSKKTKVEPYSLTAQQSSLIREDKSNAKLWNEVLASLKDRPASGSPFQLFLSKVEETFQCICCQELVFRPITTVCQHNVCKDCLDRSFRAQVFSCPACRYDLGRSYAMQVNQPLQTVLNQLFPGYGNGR
# PRMT1 confirm: confirmation of human PRMT1 inhibitors. shares compounds with PRMT1 FP inh. inhibition, % at 2.79 µM. 3,300 tested, 42% active. AID 687036. recombinant His-PRMT1, activity-based probe fluorescence polarization;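 active = mean inhibition across replicates above the hit cutoff derived for the earlier primary screen, cut at about 22% in these data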
# UHRF1 ctr MBD2: inhibits human UHRF1 binding to methylated oligonucleotide, MBD2 counter-screen; shares compounds with MBD2 DNA inh; TR-FRET; inhibition, % at 4.4 µM; 1,000 tested, 25% active;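 note: UHRF1 SRA domain binding a labeled hemimethylated CpG hairpin DNA; 0% = vehicle only and 100% = reference inhibitor with vehicle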
# MBD2 DBD conf: MBD2-DBD methyl-DNA binding inhibition, TR-FRET confirmation. TR-FRET MBD2-DBD binding to methylated oligonucleotide. 1,000 tested, 26% active. shares compounds with MBD2 DNA inh. inhibition, % at 4.4 µM; in the data active = inhibition above about 14%
# IN multimer up: HIV-1 integrase multimerization activation, counter-screen. TR-FRET HIV-1 integrase multimerization, biochemical. 2,000 tested, 17% active. activation, % at 7.7 µM. shares compounds with LEDGF integ inh. AID 1053131; in the data active = activation above about 8.9%
# TRFRET interf: TR-FRET optical interference, LEDGF/p75 integration counter-screen. shares compounds with LEDGF integ inh. TR-FRET optical interference counterscreen, HIV-1 IN multimerization. inhibition, % at 7.7 µM. 2,000 tested, under 10 active. AID 1053135;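 active = inhibition above the mean over all tested compounds plus 3 SD, which no compound reached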;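 note: 0% = integrase with antibodies and DMSO and 100% = antibodies without integrase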
# LEDGF integ conf: LEDGF/p75-dependent HIV-1 integration inhibition, confirmation. AID 1053136. shares compounds with LEDGF integ inh. TR-FRET LEDGF/p75-dependent HIV-1 integration, biochemical. 2,000 tested, 36% active. inhibition, % at 3.7 µM; in the data active = inhibition above about 14%
# * = called active by the depositor; / = not tested or not shown; ! = not confirmed by another sample. Most compounds without a hit are left out; they make up all but 3.1% or so of the library. Cut-off read from the data, not from the text of the source, unless noted: active = inhibition above about 21%; inactive = the rest.
SMILES,LEDGF integ inh,MBD2 DNA inh,ABHD5-PLIN5 inh,RBBP9 inh,PRMT1 FP inh,UHRF1 MBD2 ctr,PRMT1 confirm,UHRF1 ctr MBD2,MBD2 DBD conf,IN multimer up,TRFRET interf,LEDGF integ conf
CCOC(=O)[C@]12Cc3cc(C)ccc3[C@H]1N(CCC(=O)OC)C(=O)c1ccccc12,3,1,14,/,-4,13,/,/,/,/,/,/
CN(C)C1C(=O)C(C(N)=O)=C(O)C2(O)C(=O)C3=C(O)c4c(O)cccc4C(C)(O)C3C(O)C12 (centres undefined),53*,31*,7,/,49*,71*,/,9,13,21*,-73,23*
C=C1[C@@H](C)C2[C@H](Cc3ccccc3)NC(=O)[C@]23[C@H](OC(C)=O)/C=C/[C@@](C)(O)C(=O)[C@@H](C)C/C=C/[C@H]3[C@@H]1O (some centres undefined),4,-3,/,/,-6,-1,/,/,/,/,/,/
Cc1c(O)ccc(C(=O)CN2CC(C)OC(C)C2)c1O (centres undefined),2,-4,1,/,1,-3,/,/,/,/,/,/
O=C(c1ccccc1)N1Cc2cc(Br)ccc2-n2nncc2C1,-1,-4,/,/,-1,1,/,/,/,/,/,/
COc1ccc(-n2c(Cc3ccccc3)nc3ccccc3c2=O)cc1,-2,1,-2,-14,-1,-3,/,/,/,/,/,/
Cc1ccc(OCCn2cccc2/C=C2/C(=O)NC(=O)N(Cc3ccco3)C2=O)cc1,58*,12,2,-4,32*,64*,12,/,/,-2,11,37*
Cc1cc(/C=C2\C(=O)NC(=O)N(Cc3ccco3)C2=O)c(C)n1-c1ccc(O)cc1,53*,12,13,2,29*,36*,-5,/,/,4,-13,21*
COc1ccc([C@@H]2C[C@H]3[C@@H](CN2)CON3C)cc1,3,1,/,/,0,-4,/,/,/,/,/,/
CC[C@@H](CO)NC(=O)[C@@H]1C=C2c3cccc4[nH]cc(c34)C[C@H]2N(C)C1,14*,0,-1,/,30*,11,19,/,/,0,1,17*
C=C(C=O)CC1CC(O)[C@]2(C)OC3CC4OC5C[C@]6(C)O[C@]7(C)CCC8OC9C[C@]%10(C)OC%11C(C)=CC(=O)OC%11CC%10OC9C[C@@H](C)C8OC7CC6O[C@]5(C)C/C=C\C4OC3CC2O1 (some centres undefined),1,2,/,/,-1,-3,/,/,/,/,/,/
COc1ccc(CC2C(=O)NC(C)C(=O)N(C)C3C(=O)N(C)C(Cc4ccc(O)c(c4)Oc4ccc(cc4)C3O)C(=O)NC(C)C(=O)NC(C)C(=O)N2C)cc1 (centres undefined),-3,0,-1,/,-4,-1,/,/,/,/,/,/
COc1ccc(-n2c(O)c(C(C)=NCCN3CCNCC3)c(=O)[nH]c2=O)cc1,17*,3,5,-1,-2,6,/,/,/,0,2,3
CCC1=Nc2cc(C(=O)N3CCC4(CC3)OCCO4)ccc2Sc2ccc(C)cc21,3,21*,0,/,-2,3,/,6,1,/,/,/
CC[C@@H](CO)NC(=O)[C@@H]1C=C2c3cccc4c3c(cn4C)C[C@H]2N(C)C1,25*!,5,-7,0,47*!,17,6,/,/,2,-7,14*
N#Cc1c(/N=C/c2c(O)n(Cc3ccco3)c(=O)[nH]c2=O)sc2c1CCCC2,34*,5,-2,-14,26*,46*,6,/,/,2,-11,10
c1ccc(-c2nc3ccccc3nc2-c2ccc(CN3CCC(n4nnc5ccccc54)CC3)cc2)cc1,3,4,/,/,-2,11,/,/,/,/,/,/
C=C1C(=O)O[C@@H]2C[C@@H](C)[C@@H]3C=CC(=O)[C@@]3(C)[C@@H](OC(=O)CC(=O)O[C@H]3[C@@H]4C(=C)C(=O)O[C@@H]4C[C@@H](C)[C@@H]4C=CC(=O)[C@]43C)[C@H]12,25*,1,99*,/,29*,4,26*,/,/,4,-20,59*
Cn1cc(C(=O)OCC(=O)Nc2ccccc2)c2ccccc21,4,2,-3,/,-2,1,/,/,/,/,/,/
CC1CN(c2ccc([N+](=O)[O-])c(N3CCCCC3)c2)CCN1 (centres undefined),0,-16,3,-10,-12,-9,/,/,/,/,/,/
Cc1cc(/C=C2\C(=O)NC(=O)N(Cc3ccccc3)C2=O)c(C)n1-c1ccc(Cl)c(C(=O)O)c1,43*,37*,-24,-15,28*,92*,12,72*,29*,5,-25,44*
O=C(OCc1ccccc1)N1CCC2CC1c1cc(N3Cc4ccccc4-n4nncc4C3)ccc12 (centres undefined),26*,4,12,/,-1,6,/,/,/,2,-6,12
COc1cc2c(ccc3c4cc(OC)c(OC)cc4c[n+](C)c23)cc1O,1,88*,15,/,6,24*,/,56*,100*,/,/,/
COc1ccc2c(c1)NP(=S)(c1ccccc1)N2C (centres undefined),18*,-8,-41,/,33*,15,2,/,/,5,-18,1
O=C(c1cc(-c2ccc(Cl)cc2)n(-c2ccc(Cl)cc2Cl)n1)N1CCOCC1,26*,3,-2,-4,-4,3,/,/,/,0,-2,-8
SMILES,LEDGF integ inh,MBD2 DNA inh,ABHD5-PLIN5 inh,RBBP9 inh,PRMT1 FP inh,UHRF1 MBD2 ctr,PRMT1 confirm,UHRF1 ctr MBD2,MBD2 DBD conf,IN multimer up,TRFRET interf,LEDGF integ conf
COC(=O)C1=C[C@H]([C@@H](C)[C@H](OC)c2ccccc2Br)[C@@H]2[C@H]1c1ccccc1N2C,0,-3,/,/,-3,-2,/,/,/,/,/,/
Cc1ccc(-c2nc3ccccc3c(=O)n2-c2ccccn2)cc1,-8,7,-1,2,4,3,/,/,/,/,/,/
Oc1ccc(C[C@H]2NCCc3cc(O)c(O)cc32)cc1O,55*,8,8,/,19,30*,/,/,/,18*,-64,30*
Cc1ccc(N2C(=O)/C(=C/c3ccc(CN(CCC#N)S(C)(=O)=O)o3)C(=O)NC2=S)cc1C,/,/,/,-4,/,/,/,/,/,/,/,/
CCCCN1CCN(C(=O)COc2cc(=O)n(C)c3ccccc23)CC1,2,4,/,/,-1,0,/,/,/,/,/,/
COC(=O)CC1(CC(=O)OC)C(=O)N(c2ccccc2)C(=O)N(c2ccccc2)C1=O,1,55*,1,/,3,0,/,2,1,/,/,/
O=c1[nH]c(=O)n(Cc2ccco2)c(O)c1/C=N/N1CCCCCC1,1,-4,2,0,4,-1,/,/,/,/,/,/
